11 compounds from ChEMBL document CHEMBL1126860, “Efficient inhibition of human leukocyte elastase and cathepsin G by saccharin derivatives” (J Med Chem, 1993) can be followed below.

Molecules are shown by their SMILES. The source made the active and inactive calls. No cut-off for these calls is given here.

One experiment has as its target T1, Neutrophil elastase (Homo sapiens) (UniProt P08246).
T1 sequence (whole entry): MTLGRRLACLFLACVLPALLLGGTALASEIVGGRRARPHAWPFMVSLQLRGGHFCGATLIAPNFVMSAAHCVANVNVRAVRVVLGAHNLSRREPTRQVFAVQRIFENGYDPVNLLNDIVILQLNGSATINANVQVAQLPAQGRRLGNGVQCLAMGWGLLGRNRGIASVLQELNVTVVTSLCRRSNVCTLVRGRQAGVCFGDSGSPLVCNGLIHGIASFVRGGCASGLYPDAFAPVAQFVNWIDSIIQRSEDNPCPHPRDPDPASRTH
The experiment is described as follows: Apparent second-order inactivation rate constant was evaluated against human leukocyte Elastase; Inactive. It counts as functional. An outline of the steps:
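Incubation method: human leukocyte elastase (300 nM) with inhibitor in 0.1 M HEPES, pH 7.25, 1% DMSO. Aliquots withdrawn periodically and assayed for residual activity with methoxysuccinyl-Ala-Ala-Pro-Val p-nitroanilide. Pseudo-first-order k_obs taken from slopes of ln(Et/Eo) versus time, then expressed as k_obs/[I] (M⁻¹ s⁻¹). Kinetics analysed by the Kitz–Wilson method.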
In the case of `O=C1c2ccccc2S(=O)(=O)N1CO`, the “K obs / 1 1/Ms” value is “inactive”.

The next experiment addresses T1, Neutrophil elastase (Homo sapiens). The experiment in a line: Apparent second-order inactivation rate constant was evaluated against human leukocyte Elastase. It counts as functional.
Take `O=C(C[S+]([O-])c1ccccc1)OCN1C(=O)c2ccccc2S1(=O)=O` (stereo unspecified): the K obs / 1 1/Ms turned out to be 800.

Take `O=C(CCc1ccccc1)OCN1C(=O)c2ccccc2S1(=O)=O`: the K obs / 1 1/Ms amounted to 2280.

For the compound `O=C(/C=C/Sc1ccccc1)OCN1C(=O)c2ccccc2S1(=O)=O`, the K obs / 1 1/Ms was 8390.

As for `O=C(/C=C\Sc1ccccc1)OCN1C(=O)c2ccccc2S1(=O)=O`, the K obs / 1 1/Ms came to 5700.

Regarding `O=C(CS(=O)(=O)c1ccccc1)OCN1C(=O)c2ccccc2S1(=O)=O`, the K obs / 1 1/Ms was 780.

For `O=C(CSc1ccccc1)OCN1C(=O)c2ccccc2S1(=O)=O`, the K obs / 1 1/Ms came out at 1790.

In the case of `CC(=O)OCN1C(=O)c2ccccc2S1(=O)=O`, the K obs / 1 1/Ms came to 140.

For `O=C(/C=C/c1ccccc1)OCN1C(=O)c2ccccc2S1(=O)=O`, the K obs / 1 1/Ms was determined as 2240.

Take `O=C1c2ccccc2S(=O)(=O)N1CF`: the K obs / 1 1/Ms worked out at 4750.

As for `O=C1c2ccccc2S(=O)(=O)N1Cn1ccnc1`, the K obs / 1 1/Ms came to 40.
